Assay [1] has as its target 3-(3-hydroxydecanoyloxy)decanoate synthase (Pseudomonas aeruginosa (strain ATCC 15692 / PAO1 / 1C / PRS 101 / LMG12228)) (UniProt Q51559). Nature of the assay: Modulation of Pseudomonas aeruginosa lacZ-fused rhlA expressed in Escherichia coli DH5alpha co-expressing Ptac-rhlR assessed as C4-AHL-induced effect at 0.33 mM after 4 hrs by beta-galactosidase assay relative to control. In a few lines:
(§1)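 rhl reporter: E. coli DH5α carrying pECP61.5 (Ptac-rhlR, PrhlA-lacZ) was grown overnight in LB with ampicillin (100 μg/ml) only, then diluted to OD600 0.150. It was induced with 1 mM IPTG, and 2 μM C4-HSL plus compound or DMSO were added at OD600 1.0. Cultures were shaken 4 h at 37 °C. β-Galactosidase activity was read in Miller units as % of the solvent sample. Triplicates per biological replicate, at least two repeats; paired two-tailed t-test.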

Assay [2] addresses T1, Acyl-homoserine-lactone synthase (Pseudomonas aeruginosa (strain ATCC 15692 / PAO1 / 1C / PRS 101 / LMG12228)) (UniProt P33883).
T1 sequence (whole entry): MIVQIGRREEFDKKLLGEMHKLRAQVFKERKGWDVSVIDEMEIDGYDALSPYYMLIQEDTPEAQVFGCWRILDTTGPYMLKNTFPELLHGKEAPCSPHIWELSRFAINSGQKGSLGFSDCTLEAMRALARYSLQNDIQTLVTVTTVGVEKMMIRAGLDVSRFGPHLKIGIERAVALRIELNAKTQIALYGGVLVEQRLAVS
Nature of the assay: Modulation of Pseudomonas aeruginosa lacZ-fused lasI expressed in Escherichia coli DH5alpha co-expressing pBAD-lasR assessed as 3-oxo-C12-AHL-induced effect at 0.66 mM after 3 hrs by beta-galactosidase assay relative to control. In a few lines: (§2)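 E. coli DH5α carrying pSC11 (PlasI-lacZ translational fusion) and pJN105L (PBAD-lasR) was grown overnight in LB with ampicillin (100 μg/ml) and gentamicin (15 μg/ml), then diluted to OD600 0.150. Arabinose (0.2% w/v), 3-oxo-C12-AHL (2 μM) and test compound or DMSO were added. Cultures were shaken 3 h at 37 °C. β-Galactosidase activity was read in Miller units and expressed as % of the solvent sample. Triplicates per biological replicate, repeated at least twice; paired two-tailed t-test.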

Assay [3] has as its target T1, Acyl-homoserine-lactone synthase (Pseudomonas aeruginosa (strain ATCC 15692 / PAO1 / 1C / PRS 101 / LMG12228)). As to the kind of experiment: Modulation of Pseudomonas aeruginosa lacZ-fused lasI expressed in Escherichia coli DH5alpha co-expressing pBAD-lasR assessed as 3-oxo-C12-AHL-induced effect at 0.33 mM after 3 hrs by beta-galactosidase assay relative to control. In a few lines:
as §2

The target of assay [4] is 3-(3-hydroxydecanoyloxy)decanoate synthase (Pseudomonas aeruginosa (strain ATCC 15692 / PAO1 / 1C / PRS 101 / LMG12228)) (UniProt Q51559). As to the kind of experiment: Modulation of Pseudomonas aeruginosa lacZ-fused rhlA expressed in Escherichia coli DH5alpha co-expressing Ptac-rhlR assessed as C4-AHL-induced effect at 0.17 mM after 4 hrs by beta-galactosidase assay relative to control. In a few lines: as §1

The target of assay [5] is T1, Acyl-homoserine-lactone synthase (Pseudomonas aeruginosa (strain ATCC 15692 / PAO1 / 1C / PRS 101 / LMG12228)). Nature of the assay: Modulation of Pseudomonas aeruginosa lacZ-fused lasI expressed in Escherichia coli DH5alpha co-expressing pBAD-lasR assessed as 3-oxo-C12-AHL-induced effect at 0.50 mM after 3 hrs by beta-galactosidase assay relative to control. In a few lines:
as §2

For assay [6], the target named is 3-(3-hydroxydecanoyloxy)decanoate synthase (Pseudomonas aeruginosa (strain ATCC 15692 / PAO1 / 1C / PRS 101 / LMG12228)) (UniProt Q51559). Nature of the assay: Modulation of Pseudomonas aeruginosa lacZ-fused rhlA expressed in Escherichia coli DH5alpha co-expressing Ptac-rhlR assessed as C4-AHL-induced effect at 0.66 mM after 4 hrs by beta-galactosidase assay relative to control. The method in brief: (§3)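 E. coli DH5α carrying pECP61.5 (Ptac-rhlR, PrhlA-lacZ), grown overnight in LB with ampicillin 100 μg/ml and diluted to OD600 0.150. At OD600 1.0, 1 mM IPTG, 2 μM C4-HSL and compound or DMSO were added. Cultures were shaken 4 h at 37 °C, then β-galactosidase was read in Miller units. Activity is % of solvent sample, from triplicates per biological replicate, with at least two repeats.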

Assay [7] shares this target. Nature of the assay: Modulation of Pseudomonas aeruginosa lacZ-fused rhlA expressed in Escherichia coli DH5alpha co-expressing Ptac-rhlR assessed as C4-AHL-induced effect at 0.50 mM after 4 hrs by beta-galactosidase assay relative to control. The method in brief: as §1
The target in assay [8] is T1, Acyl-homoserine-lactone synthase (Pseudomonas aeruginosa (strain ATCC 15692 / PAO1 / 1C / PRS 101 / LMG12228)). Nature of the assay: Modulation of Pseudomonas aeruginosa lacZ-fused lasI expressed in Escherichia coli DH5alpha co-expressing pBAD-lasR assessed as 3-oxo-C12-AHL-induced effect at 0.17 mM after 3 hrs by beta-galactosidase assay relative to control. The method in brief:
as §2

For assay [9] the target is unchanged. Nature of the assay: Modulation of Pseudomonas aeruginosa lacZ-fused lasI expressed in Escherichia coli DH5alpha co-expressing pBAD-lasR assessed as 3-oxo-C12-AHL-induced effect at 0.80 mM after 3 hrs by beta-galactosidase assay relative to control. The method in brief: as §2
Assay [10] deals with 3-(3-hydroxydecanoyloxy)decanoate synthase (Pseudomonas aeruginosa (strain ATCC 15692 / PAO1 / 1C / PRS 101 / LMG12228)) (UniProt Q51559). As to the kind of experiment: Modulation of Pseudomonas aeruginosa lacZ-fused rhlA expressed in Escherichia coli DH5alpha co-expressing Ptac-rhlR assessed as C4-AHL-induced effect at 0.20 mM after 4 hrs by beta-galactosidase assay relative to control. The method in brief:
as §1

For assay [11], the target named is T1, Acyl-homoserine-lactone synthase (Pseudomonas aeruginosa (strain ATCC 15692 / PAO1 / 1C / PRS 101 / LMG12228)). As to the kind of experiment: Modulation of Pseudomonas aeruginosa lacZ-fused lasI expressed in Escherichia coli DH5alpha co-expressing pBAD-lasR assessed as 3-oxo-C12-AHL-induced effect at 0.60 mM after 3 hrs by beta-galactosidase assay relative to control. In a few lines:
as §2

In assay [12] the target is 3-(3-hydroxydecanoyloxy)decanoate synthase (Pseudomonas aeruginosa (strain ATCC 15692 / PAO1 / 1C / PRS 101 / LMG12228)) (UniProt Q51559). Nature of the assay: Modulation of Pseudomonas aeruginosa lacZ-fused rhlA expressed in Escherichia coli DH5alpha co-expressing Ptac-rhlR assessed as C4-AHL-induced effect at 0.40 mM after 4 hrs by beta-galactosidase assay relative to control. The method in brief:
as §1

In assay [13] the target is T1, Acyl-homoserine-lactone synthase (Pseudomonas aeruginosa (strain ATCC 15692 / PAO1 / 1C / PRS 101 / LMG12228)). Nature of the assay: Modulation of Pseudomonas aeruginosa lacZ-fused lasI expressed in Escherichia coli DH5alpha co-expressing pBAD-lasR assessed as 3-oxo-C12-AHL-induced effect at 0.20 mM after 3 hrs by beta-galactosidase assay relative to control. In a few lines:
as §2

Assay [14] deals with 3-(3-hydroxydecanoyloxy)decanoate synthase (Pseudomonas aeruginosa (strain ATCC 15692 / PAO1 / 1C / PRS 101 / LMG12228)) (UniProt Q51559). As to the kind of experiment: Modulation of Pseudomonas aeruginosa lacZ-fused rhlA expressed in Escherichia coli DH5alpha co-expressing Ptac-rhlR assessed as C4-AHL-induced effect at 0.60 mM after 4 hrs by beta-galactosidase assay relative to control. The method in brief: as §3

The target of assay [15] is T1, Acyl-homoserine-lactone synthase (Pseudomonas aeruginosa (strain ATCC 15692 / PAO1 / 1C / PRS 101 / LMG12228)). As to the kind of experiment: Modulation of Pseudomonas aeruginosa lacZ-fused lasI expressed in Escherichia coli DH5alpha co-expressing pBAD-lasR assessed as 3-oxo-C12-AHL-induced effect at 0.40 mM after 3 hrs by beta-galactosidase assay relative to control. The method in brief:
as §2

Assay [16] has as its target 3-(3-hydroxydecanoyloxy)decanoate synthase (Pseudomonas aeruginosa (strain ATCC 15692 / PAO1 / 1C / PRS 101 / LMG12228)) (UniProt Q51559). As to the kind of experiment: Modulation of Pseudomonas aeruginosa lacZ-fused rhlA expressed in Escherichia coli DH5alpha co-expressing Ptac-rhlR assessed as C4-AHL-induced effect at 0.80 mM after 4 hrs by beta-galactosidase assay relative to control. The method in brief: as §3

In assay [17] the target is T2, Transcriptional activator protein LasR (Pseudomonas aeruginosa (strain ATCC 15692 / PAO1 / 1C / PRS 101 / LMG12228), UniProt P25084).
T2 sequence (P25084 whole entry): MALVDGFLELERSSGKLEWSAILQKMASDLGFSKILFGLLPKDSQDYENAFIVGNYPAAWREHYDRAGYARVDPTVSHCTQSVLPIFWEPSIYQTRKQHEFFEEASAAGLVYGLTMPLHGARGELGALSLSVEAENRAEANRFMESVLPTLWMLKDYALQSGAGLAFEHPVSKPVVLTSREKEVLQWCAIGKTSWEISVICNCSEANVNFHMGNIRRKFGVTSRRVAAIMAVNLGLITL
Nature of the assay: Inhibition of Pseudomonas aeruginosa LasR.

Assay [18] concerns the target T1, Acyl-homoserine-lactone synthase (Pseudomonas aeruginosa (strain ATCC 15692 / PAO1 / 1C / PRS 101 / LMG12228)). As to the kind of experiment: Modulation of Pseudomonas aeruginosa lacZ-fused lasI expressed in Escherichia coli DH5alpha co-expressing pBAD-lasR at 0.002 mM after 3 hrs by beta-galactosidase assay relative to control. The method in brief:
as §2

For the compound `CCCCCCCCCCCCSC[C@@H]1CCC(O)N1` (mixture of isomers), the Activity in assay [1] was 93%; in [2], 34%; in assay [3] it was 56%; in assay [4], 98%; in assay [5], 45%; in assay [6] it was 96%. The Activity in [7] was found to be 91%; in [8] it was 72%.
Take `CCCCCCSC[C@H]1NC(O)[C@H](O)[C@@H]1O` (mixture of isomers): the Activity came to 42% in assay [9]; 94% in assay [10]; 51% in assay [11]; 105% in assay [12]; 84% in assay [13]; 109% in assay [14]. For the same compound, the values for the Activity in assay [15] and in assay [16] were 68% and 116%, respectively.
Consider `O=C(Cc1cccc([N+](=O)[O-])c1)N[C@H]1CCOC1=O`, for which the IC50 in [17] stood at 610 nM.
In assay [18], `CCCCCCCCCC(=O)CC(=O)N[C@H]1CCOC1=O` came in with an Activity of 100%.
Turning to `CCCCCCCCCCCC(=O)N[C@H]1CCOC1=O`, 40 nM corresponded to half-maximal inhibition in [17] (IC50).

The record behind these values is ChEMBL document CHEMBL1817556, “Substituted lactam and cyclic azahemiacetals modulate Pseudomonas aeruginosa quorum sensing” (Bioorg Med Chem, 2011).
